ChEMBL document CHEMBL1123768, “Synthesis and characterization of all four isomers of the muscarinic agonist 2'-methylspiro[1-azabicyclo[2.2.2]octane-3,4'-[1,3]dioxolane]” (J Med Chem, 1987)

How the values were obtained:
[1] = molecular target: T1, Muscarinic acetylcholine receptor M2 (Rattus norvegicus) (UniProt P10980)
T1 sequence (whole entry): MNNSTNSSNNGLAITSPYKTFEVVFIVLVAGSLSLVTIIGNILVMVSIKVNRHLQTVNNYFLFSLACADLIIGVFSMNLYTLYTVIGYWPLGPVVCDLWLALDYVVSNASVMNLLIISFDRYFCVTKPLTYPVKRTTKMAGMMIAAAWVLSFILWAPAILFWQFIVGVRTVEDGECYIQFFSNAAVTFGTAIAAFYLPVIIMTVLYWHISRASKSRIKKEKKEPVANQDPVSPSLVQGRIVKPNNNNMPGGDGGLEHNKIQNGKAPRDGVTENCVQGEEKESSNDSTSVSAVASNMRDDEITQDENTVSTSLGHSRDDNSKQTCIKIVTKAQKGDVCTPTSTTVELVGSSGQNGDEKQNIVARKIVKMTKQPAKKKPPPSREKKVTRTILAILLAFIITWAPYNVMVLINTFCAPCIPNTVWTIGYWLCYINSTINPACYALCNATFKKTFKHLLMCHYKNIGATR

[2] = molecular target: T2, Muscarinic acetylcholine receptor M1 (Rattus norvegicus) (UniProt P08482)
T2 sequence (whole entry): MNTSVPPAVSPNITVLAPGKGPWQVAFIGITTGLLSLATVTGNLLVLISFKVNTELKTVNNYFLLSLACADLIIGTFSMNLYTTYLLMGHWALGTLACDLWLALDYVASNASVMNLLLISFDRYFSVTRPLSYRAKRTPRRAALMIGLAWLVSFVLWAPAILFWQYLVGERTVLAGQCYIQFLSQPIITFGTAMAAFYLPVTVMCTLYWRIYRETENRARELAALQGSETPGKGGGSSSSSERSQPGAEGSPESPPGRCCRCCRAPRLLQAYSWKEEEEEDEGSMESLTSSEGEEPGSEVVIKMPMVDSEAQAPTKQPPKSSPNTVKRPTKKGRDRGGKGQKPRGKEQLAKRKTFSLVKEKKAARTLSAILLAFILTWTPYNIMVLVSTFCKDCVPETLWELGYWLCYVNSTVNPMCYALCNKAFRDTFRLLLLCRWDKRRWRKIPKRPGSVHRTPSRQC

[3] = species on record: Rattus norvegicus; test: (§1) Determined for potency (muscarinic agonistic activity) expressed in superior cervical ganglion in vitro; type: functional; conditions: for EC50: Rattus norvegicus, Superior cervical ganglion
Summary of the method: (§2)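 Potentials were recorded by grease-gap between the ganglion body and the internal carotid nerve. Semicumulative concentration–response curves used 1-min agonist superfusions every 10 min. Potency is given as −log EC50 (M). Efficacy is the ratio to the maximum response to 1 µM (±)-muscarine chloride.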

[4] = species on record: Cavia porcellus; test: (§3) Determined for potency (muscarinic agonistic activity) expressed in guinea pig isolated atria in vitro; conditions: read-out: Log EC50 (converted)
[5] = species on record: Rattus norvegicus; test: Determined for Functional efficacy compared to 1 uM muscarine in superior cervical ganglion
Summary of the method: as §2

[6] = species on record: Cavia porcellus; test: (§4) Determined for potency (muscarinic agonistic activity) expressed in guinea pig ileum in vitro; conditions: read-out: Log EC50 (converted)
[7] = species on record: Cavia porcellus; test: Functional efficacy compared to 1 uM muscarine and the maximum response to carbachol in guinea pig ileum
Summary of the method: (§5)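 Agonist-evoked contractions were recorded and concentration–response curves built. EC50 is the concentration giving 50% of that tissue's own maximum, reported as −log EC50 (M).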

[8] = species on record: Cavia porcellus; test: Functional efficacy compared to 1 uM muscarine and the maximum response to carbachol in guinea pig isolated atria
[9] = species on record: Cavia porcellus; test: as §4; type: functional
Summary of the method: as §5

[10] = as §1; type: functional, tissue-based, Rattus norvegicus
Summary of the method: as §2

[11] = species on record: Cavia porcellus; test: as §3; type: functional
[12] = molecular target: T2, Muscarinic acetylcholine receptor M1 (Rattus norvegicus); remark: listed apart in the source
[13] = molecular target: T1, Muscarinic acetylcholine receptor M2 (Rattus norvegicus); remark: listed apart in the source

Row | Compound | K app [1] [µM] | K app [2] [µM] | Log EC50 [3] | EC50 [4] [µM] | FE [5] | EC50 [6] [µM] | FE [7] | FE [8] | further results
1 | CC1OCC2(CN3CCC2CC3)O1 (single isomer, unassigned) [listing 1 of 2 here] | 92 | 66 |  |  |  |  |  |  | 
2 | C[C@@H]1OCC2(CN3CCC2CC3)O1 (stereo in doubt; 1A1) [listing 1 of 2 here] |  |  | < -4 |  |  |  |  |  | 
3 | C[C@@H]1OCC2(CN3CCC2CC3)O1.C[C@H]1OCC2(CN3CCC2CC3)O1 (some centres undefined) [listing 1 of 2 here] |  |  |  | 21.9 | 0.7 | 3.31 | 0.8 | 0.8 | EC50 [3]: 5.75 µM
4 | C[C@H]1OCC2(CN3CCC2CC3)O1 (stereo in doubt; 1B1) | 2.2 | 2.7 | -5.25 | 14.8 | 0.8 | 2.19 | 0.8 | 0.8 | 
5 | C[C@@H]1OCC2(CN3CCC2CC3)O1 (stereo in doubt; 1B2) [listing 1 of 2 here] | 8.5 | 4.1 |  |  |  |  |  |  | 
6 | C[C@@H]1OCC2(CN3CCC2CC3)O1 (stereo in doubt; 1A1) [listing 2 of 2 here] | 64 | 55 |  |  |  |  |  |  | 
7 | C[C@@H]1OCC2(CN3CCC2CC3)O1 (stereo in doubt; 1B2) [listing 2 of 2 here] |  |  | -4.56 | 100 | 0.7 | 20 | 0.7 | 0.2 | 
8 | C[N+](C)(C)CCOC(N)=O.[Cl-] [CARBACHOL] | 1.9 | 45 |  | 0.209 |  | 0.102 | 1 | 1 | 
9 | CC1OCC2(CN3CCC2CC3)O1 (single isomer, unassigned) [listing 2 of 2 here] |  |  | < -4 |  |  |  |  |  | EC50 [9]: > 316 µM
10 | C[C@@H]1OCC2(CN3CCC2CC3)O1.C[C@H]1OCC2(CN3CCC2CC3)O1 (some centres undefined) [listing 2 of 2 here] | 8.4 | 5.9 |  |  |  |  |  |  | 
11 | CC1OCC2(CN3CCC2CC3)O1 (centres undefined) [listing 1 of 2 here] |  |  |  |  | 0.7 |  | 0.8 | 0.8 | Log EC50 [10]: -4.83; EC50 [11]: 83.2 µM; EC50 [9]: 6.31 µM
12 | C[C@@H]1O[C@H](C[N+](C)(C)C)C[C@H]1O [MUSCARINE] | 2.3 | 28 |  |  | 1.1 |  |  |  | EC50 [3]: 0.17 µM
13 | CC1OCC2(CN3CCC2CC3)O1 (centres undefined) [listing 2 of 2 here] |  |  |  |  |  |  |  |  | K app [12]: 6.8 µM; K app [13]: 13 µM
